Assay results published in ChEMBL document CHEMBL1146382, “Design and synthesis of BACE1 inhibitors containing a novel norstatine derivative (2R,3R)-3-amino-2-hydroxy-4-(phenylthio)butyric acid” (Bioorg Med Chem Lett, 2007).
Numbered stars: 1 amine (or outer) side, 2 acyl side, 3 side chain; on linkers, the order of the positions; unused ones are H or OH. Square brackets hold non-standard residues; d marks the D form. Peptide text beside a SMILES is read from it. β3hPhe(2R-OH) = O=C([C@H](O)[C@H](Cc1ccccc1)N[*:1])[*:2]; X1 = O=C([C@H](O)[C@H](CSc1ccccc1)N[*:1])[*:2]

How the values were obtained:
[1] = target: Beta-secretase 1 (Homo sapiens) (UniProt P56817); experiment: Inhibition of human recombinant BACE1 at 0.2 uM
Sequence of Beta-secretase 1 (Homo sapiens) (P56817 whole entry): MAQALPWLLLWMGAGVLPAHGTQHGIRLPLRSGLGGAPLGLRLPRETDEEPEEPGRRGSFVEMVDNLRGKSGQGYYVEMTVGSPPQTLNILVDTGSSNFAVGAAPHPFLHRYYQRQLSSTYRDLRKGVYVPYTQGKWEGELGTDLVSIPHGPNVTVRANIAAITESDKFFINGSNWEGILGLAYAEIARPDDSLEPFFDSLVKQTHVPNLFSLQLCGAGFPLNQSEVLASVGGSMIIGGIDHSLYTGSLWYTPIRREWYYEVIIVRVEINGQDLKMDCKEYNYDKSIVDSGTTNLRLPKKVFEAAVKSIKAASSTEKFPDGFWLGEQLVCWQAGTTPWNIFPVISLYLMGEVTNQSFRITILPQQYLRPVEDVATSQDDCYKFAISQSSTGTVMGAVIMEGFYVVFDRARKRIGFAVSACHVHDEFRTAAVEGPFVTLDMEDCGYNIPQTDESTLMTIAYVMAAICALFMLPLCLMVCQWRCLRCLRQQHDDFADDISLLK
How it was run: (§1)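 Recombinant human BACE1 enzymatic assay. Inhibition is expressed as the percent decrease in substrate cleaved by the enzyme.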

[2] = target: Beta-secretase 1 (Homo sapiens) (UniProt P56817); experiment: Inhibition of human recombinant BACE1 at 2 uM; how it was run: as §1

| inhibition [1] [%] | inhibition [2] [%] | Compound |
| --- | --- | --- |
| 34 | 82 | CC(C)C[C@H](NC(=O)[C@@H](NC(=O)[C@@H](N)CCC(=O)O)C(C)C)C(=O)N[C@@H](CSc1ccccc1)[C@@H](O)C(=O)N[C@@H](CC(=O)O)C(=O)N[C@@H](C)C(=O)N[C@@H](CCC(=O)O)C(=O)N[C@@H](Cc1ccccc1)C(=O)O (H-EVL[X1]DAEF-OH) |
| 32 |  | CC(C)C[C@H](NC(=O)[C@@H](NC(=O)[C@@H](N)CCC(=O)O)C(C)C)C(=O)N[C@@H](Cc1ccccc1)[C@@H](O)C(=O)N[C@@H](CC(=O)O)C(=O)N[C@@H](C)C(=O)N[C@@H](CCC(=O)O)C(=O)N[C@@H](Cc1ccccc1)C(=O)O (H-EVL[β3hPhe(2R-OH)]DAEF-OH) |
| 80 | 98 | CC(C)C[C@H](NC(=O)[C@@H](NC(=O)[C@@H](N)CNC(=O)c1cc(N)cc(C(=O)O)c1)C(C)C)C(=O)N[C@@H](Cc1ccccc1)[C@@H](O)C(=O)Nc1cccc(C(=O)O)c1 |
|  | 69 | CC(C)C[C@H](NC(=O)[C@@H](NC(=O)[C@@H](N)CCC(=O)O)C(C)C)C(=O)N[C@@H](CSc1ccccc1)[C@@H](O)C(=O)N[C@@H](CC(=O)O)C(=O)O (H-EVL[X1]D-OH) |
| 86 | 99 | CC(C)C[C@H](NC(=O)[C@@H](NC(=O)[C@@H](N)CNC(=O)c1cc(N)cc(C(=O)O)c1)C(C)C)C(=O)N[C@@H](CSc1ccccc1)[C@@H](O)C(=O)Nc1cccc(C(=O)O)c1 |
| 57 | 96 | CC(C)C[C@H](NC(=O)[C@@H](NC(=O)[C@@H](N)CCC(=O)O)C(C)C)C(=O)N[C@@H](CSc1ccccc1)[C@@H](O)C(=O)Nc1cccc(C(=O)O)c1 |
